For data set [1], the system named is Lyssavirus rabies. As to the kind of experiment: Antirabies activity against rabies CVS infected in golden hamster BSR cells preincubated for 1 hr followed by mixing of cells measured after 24 hrs by inverted fluorescence microscope analysis. The class given is functional, organism-based.
The nature of data set [2]: Selectivity index, ratio of CC50 for cytotoxicity against golden hamster BSR cells to EC50 for antirabies activity against Rabies virus infected in golden hamster BSR cells. The class given is toxicity, cell-based. To be noted: read-out: Selectivity Index.
In the next data set the test system is Huh-7. The data set can be described thus: Cytotoxicity against human HuH-7 cells assessed as reduction in cell viability incubated for 24 hrs by microplate reader assay. Format: functional.
For the next data set, the system named is SARS-CoV-2. The data set can be described thus: Antiviral activity against S-protein based pseudotyped SARS-CoV-2 infected in Huh7 cells measured after 24 hrs by bright-Glo luciferase assay. Format: functional, organism-based. To be noted: Severe acute respiratory syndrome coronavirus 2, Huh-7, 24 h. In outline: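 Serial dilutions from 200 μM were held with pseudotyped SARS-CoV-2 (1.3 × 10^4 TCID50) at 37 °C for 1 h, then mixed with Huh7 cells (2000 cells/well) and incubated 24 h. EC50 was calculated from bioluminescence intensity.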

Data set [3] in a line: Selectivity index, ratio of CC50 for cytotoxicity against human Huh7 cells to EC50 for antiviral activity against S-protein based pseudotyped SARS-CoV-2 infected in Huh7 cells. Format: functional.
A short description of data set [4]: Acute toxicity in Kunming mouse assessed as lethal dose administered orally measured after 7 days. To be noted: in vivo, 800 mg/kg, route po, time 7 day. The gist of the method: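 Female Kunming mice (20.0 ± 1.0 g), 6 per group, randomly assigned. Single oral dose of 0, 200, 400, 600 or 800 mg•kg−1, with ddH2O as control. Body weight, behaviour and survival monitored for 7 days.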

A further data set deals with Spike glycoprotein (Severe acute respiratory syndrome coronavirus 2, UniProt P0DTC2). As to the kind of experiment: Binding affinity to SARS-CoV-2 spike protein assessed as Kd by SPR analysis.
Data set [5] has as its system Lyssavirus rabies. The data set can be described thus: Antirabies activity against rabies CVS infected in golden hamster BSR cells assessed as inhibition of viral growth at 25 uM treated 1 hr post infection measured after 23 hrs by measuring luciferase signal. Format: functional, organism-based. To be noted: time 24.0 hrs.
Data set [6] is described as follows: Binding affinity to rabies recombinant GST-His-tagged G-glycoprotein protein (20 to 459 AA residues) expressed in Escherichia coli BL21 (DE3) cells assessed as Kd treated for 60 secs followed dissociation time of 120 secs by SPR analysis. Details: species or system Lyssavirus rabies. The gist of the method:
(§1)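 Biacore SPR with PBS-P as sample and running buffer. Target protein was amine-coupled to a CM5 chip in sodium acetate pH 4.0. Compound dilution series flowed at 30 μL/min, with 60 s contact and 120 s dissociation. Reference flow cell and blank cycle responses were subtracted.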
In general terms: SPR reads the build-up and loss of mass on a sensor chip optically.

Data set [7] concerns the target Spike glycoprotein (Severe acute respiratory syndrome coronavirus 2) (UniProt P0DTC2). The data set can be described thus: Binding affinity to SARS-CoV-2 spike protein at 0.16 to 5 uM by SPR analysis. To be noted: dose 0.16-5 µM, DDE = dose-dependent effect. In outline: as §1
Data set [8] is described as follows: Cytotoxicity against golden hamster BSR cells assessed as reduction in cell viability incubated for 24 hrs by microplate luminometer method. The class given is toxicity, cell-based, Mesocricetus auratus. To be noted: BSR cells. In outline:
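BSR cells given serial dilutions from 200 μM, with medium in place of virus. After 24 h at 37 °C, viability was read by luminometer and CC50 calculated.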

Each structure is given as a SMILES string. pEC50, pKd: −log10 of the molar value. Calls of active or inactive are those of the source. The calls are words filed in the database; no cut-off is given here.

By pEC50 is commonly meant the negative decadic logarithm of the EC50, by convention in mol/L. As usually defined, the CC50 is the concentration at which the toxic effect on the cells reaches its halfway point. A word on the LD50: it is the dose at which mortality reaches 50%. As usually defined, the pKd is −log10 of the Kd, conventionally taken in molar units.

On to `COc1ccc(-n2c3c/c(=N\C(C)C)c(Nc4cccc(F)c4)cc-3nc3ccccc32)cn1`, for which the pEC50 was 5.84 in the data set with Lyssavirus rabies [1] and 4.84 in the data set on SARS-CoV-2. Also, in [2], the selectivity ratio stood at 223. In addition, the CC50 with Huh-7 came to 88.9 µM. The “Selectivity Index” value in data set [3] is 6.1. Also, the LD50 at 168 h in data set [4] turned out to be 800 mg/kg. The pKd at Spike glycoprotein is 5.60; in data set [6], 6.14. Moreover, in the data set with Lyssavirus rabies [5], the result was Active. In addition, in data set [7], the Activity result is “Dde”.
With `CC(C)/N=c1\cc2n(-c3ccc(Cl)cc3)c3ccccc3nc-2cc1Nc1ccc(Cl)cc1` [CLOFAZIMINE], the CC50 at 24 h in data set [8] is 323 µM. The pEC50 in the data set on Lyssavirus rabies [1] is 5.64; in the data set on SARS-CoV-2, 5.00. For the same compound, the CC50 with Huh-7 came to 44.7 µM. In addition, the pKd in data set [6] is 6.55.
Take `COc1ccc(-n2c3c/c(=N\C(C)C)c(Nc4ccc(F)cc4)cc-3nc3ccccc32)cn1`: the CC50 at 24 h in data set [8] stood at 323 µM. In addition, the pEC50 in the data set on Lyssavirus rabies [1] was 5.85; in the data set on SARS-CoV-2 it was greater than 5.00. The selectivity ratio in data set [2] was determined as 229. The CC50 in the data set on Huh-7 is 88.9 µM. In addition, the “Selectivity Index” value in data set [3] is recorded as greater than 8.9. The LD50 at 168 h in data set [4] was 800 mg/kg. Further, the outcome in the data set with Lyssavirus rabies [5] was Active.

The record behind these values is ChEMBL document CHEMBL5154797 (Eur J Med Chem, 2022).
